Screening results as filed in PubChem.
TRPC6 activator: mouse TRPC6 channel activators, primary screen, cell-based, HEK293, membrane potential dye. Short transient receptor potential channel 6 (Mus musculus), Q61143. HEK293-TRPC6 membrane potential dye fluorescence; stronger effect = higher value. B-score at 10 µM. 0.13% of 310,000 active. AID 2550, 2010;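 active = B-score of the integrated fluorescence ratio above library mean plus 3 SD, and starting fluorescence ratio within library mean plus 5 SD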;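 also: higher score means more depolarization so channel activation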
TRPC4 act: activators of mouse TRPC4 channel, primary screen, Fluo4 calcium, HEK293 TRPC4beta/mu-opioid cells; B-score at 10 µM; Short transient receptor potential channel 4 (Mus musculus), Q9QUQ5; 0.49% of 310,000 active; AID 2237, 2010; Fluo4 calcium fluorescence; stronger effect = higher value;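 active = B-score above 5 SD of library B-scores, and initial fluorescence ratio not above library mean plus 5 SD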;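 also: positive B-score marks a calcium rise read as TRPC4 activation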
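system = HEK293 cells stably co-expressing mouse TRPC4beta and mu-opioid receptor | schedule = Fluo4 dye loading 45 min at room temperature, 110 s recording | measure = B-scored integrated calcium fluorescence ratio | signal = Fluo4 calcium-sensitive dye fluorescence, kinetic, 1 Hz baseline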
TRPC6 inh: mouse TRPC6 channel inhibitors, primary screen, cell-based, HEK293, membrane potential dye; Short transient receptor potential channel 6 (Mus musculus), Q61143; ACh-evoked depolarization; stronger effect = lower value; B-score at 10 µM; 1.1% of 310,000 active; AID 2553, 2010;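 active = B-score under library mean minus 3 SD, initial fluorescence not abnormally high, positive integrated signal ratio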;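 also: B-score derived from integrated fluorescence ratio over the kinetic read; more negative B-score means stronger inhibition of depolarization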
TRPC4 PAM: positive allosteric modulators of TRPC4, primary screen, cell-based, mouse TRPC4beta, HEK293 mu-opioid, Fluo-4 calcium; 0.42% of 310,000 active; Short transient receptor potential channel 4 (Mus musculus), Q9QUQ5; B-score at 10 µM; DAMGO EC20, Fluo-4 Ca2+ flux; stronger effect = higher value;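 active = B-score of calcium response area above 5 SD of library B-scores, with initial fluorescence ratio within 5 SD of library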;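 also: B-score of integrated fluorescence ratio over time as area under calcium response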
TRPC4 inh: inhibitors of mouse TRPC4 channel, primary screen, Fluo4 calcium, HEK293 TRPC4beta/mu-opioid cells. DAMGO-evoked Fluo4 calcium flux; stronger effect = lower value. B-score at 10 µM. 0.39% of 300,000 active;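 active = B-score over 3 SD under the library average, no early fluorescence shift, positive overall ratio signal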
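test system = HEK293 cells with stable TRPC4beta plus mu-opioid receptor expression | detection = Fluo4 Ca2+ flux fluorescence | read-out = integrated fluorescence ratio relative to baseline, converted to per-well B score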
An asterisk follows results filed as active; i = inactive. This is a sample that favours compounds with a hit; in the whole collection about 2.3% have one here.

SMILES	TRPC6 activator	TRPC4 act	TRPC6 inh	TRPC4 PAM	TRPC4 inh
COc1cc2c(cc1NC(=O)C(C)Sc1ccc(NC(C)=O)cc1)oc1ccccc12 (configuration not stated)	i	i	i	11*	i
CC1C(=O)N2CCCc3cc(NC(=O)C(=O)NCCc4ccccc4)cc1c32 (configuration not stated)	i	i	i	i	i
Cc1ccc(OCCCCN2CCC(C)CC2)c(Br)c1	i	i	i	i	i
COc1ccc2nc(NS(=O)(=O)c3ccc(NC(C)=O)cc3)sc2c1	i	122*	i	i	-7*
Nc1nc(N2CCCCC2)nc(N2CCCCC2)n1	i	i	i	i	i
CCC(=O)N1CCc2cc(Br)cc(S(=O)(=O)NCCCN(C)Cc3ccccc3)c21	i	82*	i	40*	i
Cc1c(OCC(=O)NC2CCN(Cc3ccccc3)CC2)ccc2c3c(c(=O)oc12)CCC3	i	i	i	11*	i
CCCCOc1ccc(C(=O)NNC(=S)NC(=O)CC)cc1	i	73*	i	i	i
O=C(/C=C/c1ccc(F)cc1)NC(=S)N1CCN(Cc2ccccc2)CC1	i	i	i	i	i
O=[N+]([O-])/C(C(Cl)=C(Cl)Cl)=C1\Nc2ccccc2O1	i	i	i	i	i
Oc1ccc(-c2csc(-c3ccccc3)n2)cc1O	i	i	i	i	-6*
COC(=O)CSc1nc(-c2ccccc2)c2c(c1C#N)CCCC2	i	i	i	i	i
CN(C)C(CNc1ncnc2sccc12)c1cccs1 (configuration not stated)	i	70*	i	i	i
CN1CCN(NC(=O)c2ccc(Cl)c([N+](=O)[O-])c2)CC1	i	44*	i	i	i
CC(C)CCNC(=O)CCC(=O)NNc1nc2ccccc2c2nc(-c3ccccc3)nn12	i	i	i	23*	i
COCCCn1c(SCC(=O)c2ccccc2)nc2ccccc2c1=O	i	i	i	i	i
O=C(CNCC1CCCCC1)Nc1ccc(OC(F)(F)F)cc1	i	43*	i	i	i
CCN(CC)CCN1C(=O)c2ccccc2NC1c1ccc(F)cc1 (configuration not stated)	i	i	i	i	i
O=C(Cc1ccccc1[N+](=O)[O-])OCc1cccc([N+](=O)[O-])c1	i	i	i	i	-6*
CN(C)CCn1c(N)nc2ccccc21	i	i	i	13*	i
O=C(CN1C(=O)COc2ccccc21)NCCCN1CCCC1	i	i	i	i	i
CS(=O)(=O)c1ccccc1-c1nnc(NC(=O)c2ccc3ncsc3c2)o1	i	i	i	i	i
Cc1cc(OCCN2CCOCC2)nc2ccccc12	i	i	i	i	i
O=C(C[n+]1cc(-c2ccccc2)n2c1CCC2)N1c2ccccc2Sc2ccccc21	i	i	-5.5*	i	i
COc1cccc(OCc2cc(C(=O)N3CCN(C)C(c4ccccc4)C3)no2)c1 (configuration not stated)	i	i	i	15*	i
CC(=O)c1ccc(NC(=O)C2CCCN(S(=O)(=O)c3ccc(-n4cnnn4)cc3)C2)cc1 (configuration not stated)	i	i	i	i	i
COc1cc(Br)cc(C2C3=C(CCCC3=O)N(c3ccc(F)cc3)C3=C2C(=O)CCC3)c1O	i	i	i	70*	i
CC(C)c1nnc(NC(=O)c2cccs2)s1	i	i	i	i	i
Cc1cc(C)c(C(=O)c2ccc(C(=O)N(C(C)C)C(C)C)cc2)c(C)c1	i	i	i	10*	i
